Assay outcomes as filed in PubChem.
LEDGF integ inh = blocks HIV-1 LEDGF/p75-dependent DNA integration; AID 743269; inhibition, % at 3.7 µM; 370,000 tested, 0.64% active; TR-FRET IN-LEDGF/p75 DNA integration, Eu/Cy5;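 active = inhibition above the screen-wide mean plus 3 SD, cut at about 13% in these data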;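 also: signal is the Cy5 over europium emission ratio at 671 and 618 nm; 0% = plate median of compound wells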
NSD2 HMT inh = NSD2 (human) methyltransferase inhibition; O96028; NSD2 peptide methylation, AlphaScreen, 120 min; inhibition, % at 12.5 µM; 310,000 tested, 0.54% active; in the data active = inhibition above about 50%
CASP6 VEID inh = inhibitors of human caspase-6. inhibition, % at 12.5 µM. AID 686996. 350,000 tested, 0.53% active. P55212. purified caspase-6, Z-VEID-R110 cleavage fluorescence;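 active = mean inhibition across replicates at least about 35%, with every replicate also reaching that limit, limit read from the data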;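 also: 0% = median of neutral control wells and 100% = no fluorescence left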
TDP2 inh = blocks human TDP2 phosphodiesterase activity; recombinant TDP2, T5PNP hydrolysis, p-nitrophenol absorbance 415 nm; inhibition, % at 12.8 µM; 370,000 tested, 0.34% active; AID 720702;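 active = inhibition above the mean of all tested compounds plus 3 SD, set per campaign, cut at about 25% in these data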;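 also: 0% = DMSO with enzyme and 100% = buffer with substrate but no TDP2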
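System: recombinant human TDP2 / Amount: 120 nM TDP2 per well / Also added: 5 mM T5PNP chromogenic substrate / Doses: 12.8 µM single point, 1% DMSO / Incubation: 2 h at 37 °C / Detection: p-Nitrophenol epi absorbance / Evaluation: % inhibition relative to enzyme-containing and enzyme-free wells / Repeats: singlicate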
MBD2 inh = inhibitors of human MBD2 binding to methylated oligonucleotide; Q9UBB5; TR-FRET; inhibition, % at 4.4 µM; 370,000 tested, 0.31% active; in the data active = inhibition above about 13%
UHRF1 binding = blocks human UHRF1 binding to methylated DNA; Q96T88; inhibition, % at 4.4 µM; AID 687016; UHRF1 binding to methylated oligo, TR-FRET; 370,000 tested, 0.75% active; in the data active = inhibition above about 21%;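 also: UHRF1 SRA domain binding a hemimethylated CpG hairpin DNA probe; 0% = median of test compound wells and 100% = reference inhibitor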
Target sequence (Q96T88 whole entry, looked up, the tested form may be a part): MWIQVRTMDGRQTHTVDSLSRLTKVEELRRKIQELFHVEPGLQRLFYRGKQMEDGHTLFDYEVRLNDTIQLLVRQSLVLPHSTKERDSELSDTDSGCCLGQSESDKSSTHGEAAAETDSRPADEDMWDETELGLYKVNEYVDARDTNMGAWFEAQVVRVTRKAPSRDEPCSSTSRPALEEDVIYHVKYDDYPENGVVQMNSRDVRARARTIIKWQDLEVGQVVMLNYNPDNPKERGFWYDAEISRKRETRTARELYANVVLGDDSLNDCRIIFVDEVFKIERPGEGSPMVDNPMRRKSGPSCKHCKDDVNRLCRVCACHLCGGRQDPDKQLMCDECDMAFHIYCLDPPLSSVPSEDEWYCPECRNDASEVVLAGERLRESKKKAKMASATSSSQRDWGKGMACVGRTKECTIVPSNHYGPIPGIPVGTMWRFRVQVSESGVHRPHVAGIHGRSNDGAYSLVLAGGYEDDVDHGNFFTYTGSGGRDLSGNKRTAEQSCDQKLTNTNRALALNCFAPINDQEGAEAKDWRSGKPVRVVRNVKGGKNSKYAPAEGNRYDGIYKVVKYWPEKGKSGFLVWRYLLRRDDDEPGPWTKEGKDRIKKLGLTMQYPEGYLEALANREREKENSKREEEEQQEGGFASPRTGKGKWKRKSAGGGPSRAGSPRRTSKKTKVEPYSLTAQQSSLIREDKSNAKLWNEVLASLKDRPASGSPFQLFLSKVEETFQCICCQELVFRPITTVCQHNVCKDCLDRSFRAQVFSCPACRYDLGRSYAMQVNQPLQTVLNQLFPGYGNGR
IN multimer up = HIV-1 integrase multimerization activation, counter-screen. shares compounds with LEDGF integ inh. TR-FRET HIV-1 integrase multimerization, biochemical. activation, % at 7.7 µM. 2,000 tested, 17% active. AID 1053131; in the data active = activation above about 8.9%
TRFRET interf = counter-screen for LEDGF/p75 integration inhibitors: TR-FRET optical interference; 2,000 tested, under 10 active; TR-FRET optical interference counterscreen, HIV-1 IN multimerization; inhibition, % at 7.7 µM; shares compounds with LEDGF integ inh;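 active = inhibition above the mean over all tested compounds plus 3 SD, which no compound reached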;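 also: 0% = integrase with antibodies and DMSO and 100% = antibodies without integrase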
LEDGF integ conf = LEDGF/p75-dependent HIV-1 integration inhibition, confirmation | inhibition, % at 3.7 µM | 2,000 tested, 36% active | AID 1053136 | shares compounds with LEDGF integ inh | TR-FRET LEDGF/p75-dependent HIV-1 integration, biochemical; in the data active = inhibition above about 14%
Starred values were filed as active, the others as inactive; x = not tested or not shown; ! = a repeat was not active. Compounds with a hit are over-represented: about 1.8% of the library has one in this group of screens.

SMILES | LEDGF integ inh | NSD2 HMT inh | CASP6 VEID inh | TDP2 inh | MBD2 inh | UHRF1 binding | IN multimer up | TRFRET interf | LEDGF integ conf
Cc1ccc(S(=O)(=O)NC2=NCN(CCN3CCOCC3)CN2)cc1 | 22* | 0 | x | 3 | 0 | 0 | -1 | 4 | -1
C[C@@H]1O[C@@H](Oc2c(-c3ccc(O)c(O)c3)oc3cc(O)cc(O)c3c2=O)[C@H](O)[C@H](O)[C@H]1O | 21*! | x | 19 | -8 | 0 | 4 | 16* | -81 | 58*
COc1ccc(NC(=O)N(C)C[C@H]2Oc3c(cccc3N(C)C)C(=O)N([C@H](C)CO)C[C@H]2C)cc1 | x | x | 0 | x | x | x | x | x | x
O=C(/C=C/c1ccc([N+](=O)[O-])cc1)/C=C/c1ccco1 | 22* | -4 | 19 | 13 | 10 | 17 | 0 | -1 | 47*
O=C(O)C[C@H]1C[C@H]2c3cc(NC(=O)NC4CCCCC4)ccc3O[C@H]2[C@H](CO)O1 | x | x | 2 | x | x | x | x | x | x
Nc1c(Br)cc2c(c1Br)C(O)c1ccccc1-2 (stereo not drawn) | 26* | -2 | -4 | 0 | 0 | -2 | 5 | -25 | 0
Cc1cc2nc3ccc(N(C)C)cc3nc2cc1N | 31* | 17 | 30 | -2 | -2 | 2 | 15* | -75 | 72*
COc1ccc(CCNC(=O)Cc2cccs2)cc1OC | 22* | 0 | 1 | 0 | -4 | 1 | 1 | -3 | 4
CC(=O)c1ccc(S(=O)(=O)N2CCn3cccc3C2C)cc1 (stereo not drawn) | 0 | 7 | 1 | 11 | 5 | 0 | x | x | x
COc1ccc(CN(C)C[C@H]2OCCCC[C@H](C)Oc3ccc(NC(=O)Nc4ccc(OC)cc4)cc3C(=O)N([C@@H](C)CO)C[C@@H]2C)cc1 | x | x | 0 | x | x | x | x | x | x
C[C@@H]1CN([C@H](C)CO)C(=O)c2c(c3ccccc3n2C)-c2ccccc2CO[C@@H]1CN(C)CC1CCCCC1 | x | x | 2 | x | x | x | x | x | x
Cc1noc(C)c1NC(=O)N(C)C[C@H]1Oc2ccc(NC(=O)Nc3ccccc3)cc2CC(=O)N([C@@H](C)CO)C[C@H]1C | x | x | -2 | x | x | x | x | x | x
CO[C@@H](CN(C)C(=O)c1ccc2c(c1)OCO2)[C@@H](C)CN([C@H](C)CO)S(=O)(=O)c1ccc(C)cc1 | x | x | 1 | x | x | x | x | x | x
C[C@@H]1CN([C@@H](C)CO)C(=O)c2cccc(NS(=O)(=O)c3cn(C)cn3)c2O[C@@H]1CN(C)C(=O)NC1CCCCC1 | x | x | -3 | x | x | x | x | x | x
CN(C)CCCNC(=O)[C@H]1[C@H](CO)[C@H]2Cn3c(ccc(-c4cccnc4)c3=O)[C@@H]1N2C(=O)CC1CC1 | x | x | -4 | x | x | x | x | x | x
C[C@@H]1O[C@@H](Oc2c(-c3cc(O)c(O)c(O)c3)oc3cc(O)cc(O)c3c2=O)[C@H](O)[C@H](O)[C@H]1O | 55* | x | 22 | -8 | -4 | 5 | 53* | -189 | 63*
CCOC(=O)C(=O)Cc1cccnn1 | 22* | 24 | 44* | 12 | 1 | 25* | 3 | -13 | 50*
CSc1nc2c([nH]1)c(=S)n(C)c(=O)n2C | 26* | -3 | -2 | -3 | -3 | -3 | 7 | -24 | -10
COCOc1cccc(CN2CCC(C)(Oc3ccc(C(C)=O)cc3)C2)c1 (stereo not drawn) | -1 | 5 | -1 | -3 | 2 | 1 | x | x | x
CCN(Cc1ccc(NC(C)=O)cc1)CC1CCCN(CCc2cccc(OC)c2)C1 (stereo not drawn) | 63* | 16 | -12 | 2 | -4 | 0 | 0 | 3 | 0
CCOC(=O)NNC1CC(=O)N(c2ccccc2)C1=O (stereo not drawn) | 18* | -3 | -6 | 4 | 3 | 0 | 1 | -5 | 2
CCC1CCc2sc(C(=O)NCC(c3ccc(OC)cc3)N3CCOCC3)cc2C1 (stereo not drawn) | 62* | -1 | -5 | -2 | 0 | 15 | 0 | 2 | 0
COc1cccc(NC(=O)CSc2nnc(-c3ccco3)c(-c3ccco3)n2)c1 | 25* | 21 | 43* | 9 | 2 | 14 | 8 | -30 | 39*
CCOc1nc(Nc2ccc(Cl)cc2)nc(OCC)n1 | 5 | -4 | -1 | -8 | 0 | 4 | x | x | x
C=CCN1CCCc2c(-c3ccc(OCCO)cc3)noc2-c2cc(OC)c(OC)cc2CC1 | x | x | -2 | x | x | x | x | x | x
SMILES | LEDGF integ inh | NSD2 HMT inh | CASP6 VEID inh | TDP2 inh | MBD2 inh | UHRF1 binding | IN multimer up | TRFRET interf | LEDGF integ conf
COc1ccc(NC(=O)Nc2ccc3c(c2)CC(=O)N([C@H](C)CO)C[C@H](C)[C@H](CN(C)S(=O)(=O)c2ccc(F)cc2)O3)cc1 | x | x | 1 | x | x | x | x | x | x
C[C@@H]1CCCCO[C@H](CN(C)Cc2ccc(C(=O)O)cc2)[C@@H](C)CN([C@@H](C)CO)C(=O)c2cc(NC(=O)NC3CCCCC3)ccc2O1 | x | x | 0 | x | x | x | x | x | x
COc1ccc(C[C@](C)(N)C(=O)O)cc1OC | -4 | x | -1 | -6 | 0 | 1 | x | x | x
COC(=O)c1cc(S(=O)(=O)N2CCCC2)c(Cl)cc1Cl | 61* | -6 | 1 | -1 | -1 | -4 | 0 | 1 | -8
C[C@@H]1CCCCO[C@H](CN(C)S(=O)(=O)c2ccccc2)[C@H](C)CN([C@H](C)CO)C(=O)c2cc(NC(=O)Nc3ccccc3)ccc2O1 | x | x | -3 | x | x | x | x | x | x
COc1ccc(S(=O)(=O)Nc2ccc(F)c(F)c2)cc1Cl | 35* | -5 | x | -3 | 0 | -2 | 2 | -6 | -6
COc1cc(O)c(C(C)=O)c(CC(=O)O)c1 | 31* | x | 15 | -5 | 10 | 28* | 33* | -118 | 59*
CO[C@@H]1CN(C)C(=O)c2cc(NC(C)=O)ccc2OC[C@@H](C)NC[C@@H]1C | x | x | -18 | x | x | x | x | x | x
O=C(NC1CCN(S(=O)(=O)c2ccc(Cl)c(F)c2)CC1)c1cccnc1 | 4 | x | 0 | 8 | -2 | -1 | x | x | x
Cc1ccc2ncccc2c1[N+](=O)[O-] | 3 | -7 | 1 | 11 | -3 | -5 | x | x | x
C=CCN(c1ccccc1Cl)S(=O)(=O)c1cccc(C(=O)NCCc2ccc(OC)cc2)c1 | 90* | -1 | x | 9 | -3 | -1 | -1 | 2 | -9
Cc1ccnc(NC(=S)NC(=O)/C=C/c2ccco2)c1 | 16* | 3 | x | -2 | 0 | 1 | 0 | -2 | 9
CCCCCC1NC(=O)NC1CCCCCC(=O)O (stereo not drawn) | -1 | -2 | x | 2 | -4 | 0 | x | x | x
C[C@@]12C(=O)N(c3cccc(Cl)c3)C(=O)N1[C@@H]1c3ccccc3OC[C@@H]1[C@H]2c1ccccc1 | 34* | x | -3 | 4 | 4 | 0 | 1 | -6 | 1
O=C(N[C@@H]1CC[C@@H](CCNS(=O)(=O)c2ccc(F)cc2)O[C@H]1CO)c1cnccn1 | x | x | 0 | x | x | x | x | x | x
CCCCC(=O)Nc1cc(C)c(NC(=O)c2ccco2)cn1 | 27* | -2 | 0 | -7 | 4 | 0 | 1 | -3 | 0
C[C@H](CO)N1C[C@H](C)[C@@H](CN(C)Cc2ccc(-c3ccccc3)cc2)Oc2ccc(N(C)C)cc2C1=O | x | x | 4 | x | x | x | x | x | x
